Test results published in ChEMBL document CHEMBL2440111, “Overcoming doxorubicin-resistance in the NCI/ADR-RES model cancer cell line by novel anthracene-9,10-dione derivatives” (Bioorg Med Chem Lett, 2013).
Active and inactive are the calls of the source. The calls are words filed in the database; no cut-off is given here.

Legend:
LNCaP [1] = assay: Antiproliferative activity against human LNCAP cells after 72 hrs by MTT assay; type: functional, cell-based
Summary of the method: (§1)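 Cells kept in exponential growth at 37 °C in humidified 5% CO2 with 2 mM L-glutamine, mycoplasma-checked. Compounds were applied over a dose range and viability was read by MTT relative to an untreated control. IC50 is the concentration giving a 50% decrease in viability. Values are mean ± SD of three independent experiments.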

NCI/ADR-RES [2] = assay: Inhibition of colony formation in human NCI/ADR-RES cells at 1 uM after 24 hrs; type: functional, cell-based
Summary of the method: (§2)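 NCI/ADR-RES cells were seeded at 100 cells/well and left to attach overnight. Serial compound dilutions were applied for 24 h, then washed out. Colonies grew in drug-free medium for 8-10 days and were fixed with 1% glutaraldehyde and stained with 2% crystal violet, 30 min each. Colonies were imaged and counted versus untreated control; values are means of ≥3 independent experiments.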

NCI/ADR-RES [3] = assay: Antiproliferative activity against human NCI/ADR-RES cells at 20 uM after 72 hrs by MTT assay; type: functional
Summary of the method: (§3)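 Each cell line in the panel was treated with 20 µM compound, with doxorubicin as reference. Exponentially growing cells were grown at 37 °C in 5% CO2. MTT read-out served as a surrogate of viable cell number, expressed as % inhibition versus an untreated control. Values are mean ± SD of three independent experiments.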

MIA PaCa-2 [4] = assay: Antiproliferative activity against human MIAPaCa2 cells after 72 hrs by MTT assay; type: functional, cell-based; conditions: MIA PaCa-2, 72 h; summary of the method: as §1
BXPC-3 [5] = assay: Antiproliferative activity against human BxPC3 cells after 72 hrs by MTT assay; type: functional, cell-based; conditions: BXPC-3, 72 h; summary of the method: as §1
OVCAR-8 [6] = assay: Antiproliferative activity against human OVCAR8 cells after 72 hrs by MTT assay; type: functional, cell-based; conditions: OVCAR-8, 72 h; summary of the method: as §1
OVCAR-8 [7] = assay: Antiproliferative activity against human OVCAR8 cells at 20 uM after 72 hrs by MTT assay in presence of glutathione; type: functional, cell-based
[8] = Antiproliferative activity against human Caov3 cells after 72 hrs by MTT assay; type: functional, cell-based; conditions: Caov-3, 72 h; summary of the method: as §1
NCI/ADR-RES [9] = assay: Inhibition of colony formation in human NCI/ADR-RES cells after 24 hrs; type: functional, cell-based; summary of the method: as §2
U2OS [10] = assay: Antiproliferative activity against human U2OS cells after 72 hrs by MTT assay; type: functional, cell-based; summary of the method: as §1
DU-145 [11] = assay: Antiproliferative activity against human DU145 cells after 72 hrs by MTT assay; type: functional, cell-based; conditions: DU-145, 72 h; summary of the method: as §1
MIA PaCa-2 [12] = assay: Antiproliferative activity against human MIAPaCa2 cells at 20 uM after 72 hrs by MTT assay; type: functional; conditions: MIA PaCa-2, 72 h; summary of the method: as §3
NCI/ADR-RES [13] = assay: Cell cycle arrest in human NCI/ADR-RES cells assessed as accumulation at G0/G1 phase at 10 uM after 24 hrs using propidium iodide staining by flow cytometry (reference value: 51%); type: functional
NCI/ADR-RES [14] = assay: Cell cycle arrest in human NCI/ADR-RES cells assessed as accumulation at G2/M phase at 10 uM after 24 hrs using propidium iodide staining by flow cytometry (reference value: 35%); type: functional
OVCAR-8 [15] = assay: Antiproliferative activity against human OVCAR8 cells at 20 uM after 72 hrs by MTT assay; type: functional; conditions: OVCAR-8, 72 h; summary of the method: as §3
BXPC-3 [16] = assay: Antiproliferative activity against human BxPC3 cells at 20 uM after 72 hrs by MTT assay; type: functional; conditions: BXPC-3, 72 h; summary of the method: as §3
LNCaP [17] = assay: Increase of cleaved caspase-9 level in human LNCAP cells at 3 uM after 24 hrs by Western blot analysis; type: functional, cell-based
Summary of the method: (§4)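 LNCaP cells were treated for 24 h, then lysed. Equal protein was run on 12% SDS-PAGE and blotted to PVDF. Membranes were blocked 1 h in 5% skim milk/TBS-0.1% Tween and probed overnight at 4 °C with anti-p53 or anti-caspase-9. A secondary antibody and ECL detection followed, with GAPDH as loading control.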

U2OS [18] = assay: Antiproliferative activity against human U2OS cells at 20 uM after 72 hrs by MTT assay; type: functional; summary of the method: as §3
NCI/ADR-RES [19] = assay: Cell cycle arrest in human NCI/ADR-RES cells assessed as accumulation at S phase at 10 uM after 24 hrs using propidium iodide staining by flow cytometry (reference value: 14%); type: functional
LNCaP [20] = assay: Up-regulation of p53 expression in human LNCAP cells at 3 uM after 24 hrs by Western blot analysis; type: functional, cell-based; summary of the method: as §4
DU-145 [21] = assay: Antiproliferative activity against human DU145 cells at 20 uM after 72 hrs by MTT assay; type: functional; conditions: DU-145, 72 h; summary of the method: as §3
NCI/ADR-RES [22] = assay: Antiproliferative activity against human NCI/ADR-RES cells at 20 uM after 72 hrs by MTT assay in presence of N-acetylcysteine; type: functional
Summary of the method: (§5)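 NCI/ADR-RES cells were pretreated for 2 h with 5 mM N-acetylcysteine or glutathione. Compound at 20 µM was then added for 72 h, with doxorubicin as positive control. Percent inhibition was measured by MTT.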

[23] = Antiproliferative activity against human […] cells at 20 uM after 72 hrs by MTT assay; type: functional; summary of the method: as §3
OVCAR-8 [24] = assay: Antiproliferative activity against human OVCAR8 cells at 20 uM after 72 hrs by MTT assay in presence of N-acetylcysteine; type: functional, cell-based
NCI/ADR-RES [25] = assay: Antiproliferative activity against human NCI/ADR-RES cells at 20 uM after 72 hrs by MTT assay in presence of glutathione; type: functional; summary of the method: as §5
LNCaP [26] = assay: Antiproliferative activity against human LNCAP cells at 20 uM after 72 hrs by MTT assay; type: functional; summary of the method: as §3
PC-3 [27] = assay: Antiproliferative activity against human PC3 cells after 72 hrs by MTT assay; type: functional, cell-based; conditions: PC-3, 72 h; summary of the method: as §1
[28] = Antiproliferative activity against human […] cells after 72 hrs by MTT assay; type: functional, cell-based; summary of the method: as §1
[29] = Antiproliferative activity against human Caov3 cells at 20 uM after 72 hrs by MTT assay; type: functional; conditions: Caov-3, 72 h; summary of the method: as §3
NCI/ADR-RES [30] = assay: Antiproliferative activity against human NCI/ADR-RES cells after 72 hrs by MTT assay; type: functional, cell-based; summary of the method: as §1
NCI/ADR-RES [31] = assay: Ratio of doxorubicin IC50 to compound IC50 for human NCI/ADR-RES cells; type: functional
PC-3 [32] = assay: Antiproliferative activity against human PC3 cells at 20 uM after 72 hrs by MTT assay; type: functional; conditions: PC-3, 72 h; summary of the method: as §3

Row | IC50 (LNCaP [1]) [nM] | IC50 (MIA PaCa-2 [4]) [nM] | IC50 (BXPC-3 [5]) [nM] | IC50 (OVCAR-8 [6]) [nM] | IC50 (U2OS [10]) [nM] | IC50 (DU-145 [11]) [nM] | SMILES | inhibition at 20 µM (NCI/ADR-RES [3]) [%] | inhibition (OVCAR-8 [7]) | IC50 [8] [nM] | inhibition at 20 µM (MIA PaCa-2 [12]) [%] | inhibition at 20 µM (OVCAR-8 [15]) [%] | inhibition at 20 µM (BXPC-3 [16]) [%] | inhibition at 20 µM (U2OS [18]) [%] | inhibition at 20 µM (DU-145 [21]) [%] | inhibition at 20 µM (NCI/ADR-RES [22]) [%] | inhibition at 20 µM [23] [%] | inhibition (OVCAR-8 [24]) | inhibition at 20 µM (LNCaP [26]) [%] | inhibition at 20 µM [29] [%] | inhibition at 20 µM (PC-3 [32]) [%] | further results
1 | 400 | 2700 | 1800 | 3500 | 2800 | 5400 | Cc1ccc(S(=O)(=O)Oc2ccc(NCc3ccc(N)cc3)c3c2C(=O)c2ccccc2C3=O)cc1 | 80.5 | Active | 2500 | 91.1 | 85.4 | 94 | 92.3 | 87.2 | > 60 | 75.1 | Active | 88.9 | 85.7 | 75.8 | inhibition (NCI/ADR-RES [2]): Active; IC50 (NCI/ADR-RES [9]): 500 nM; inhibition (NCI/ADR-RES [9]): Dose-dependent effect; inhibition at 10 µM (NCI/ADR-RES [13]): 30%; inhibition at 10 µM (NCI/ADR-RES [14]): 55%; Activity (LNCaP [17]): Active; inhibition at 10 µM (NCI/ADR-RES [19]): 25%; Activity (LNCaP [20]): inactive; inhibition at 20 µM (NCI/ADR-RES [25]): > 60%; IC50 (PC-3 [27]): 6500 nM; IC50 [28]: 3800 nM; IC50 (NCI/ADR-RES [30]): 800 nM; Ratio IC50 (NCI/ADR-RES [31]): > 25
2 |  |  |  |  |  |  | Cc1ccc(S(=O)(=O)Oc2ccc(OCCOCCOCCO)c3c2C(=O)c2ccccc2C3=O)cc1 | 20.4 |  |  | 53.4 | 13.1 | 15.3 | 44.2 | 16.8 |  | 46.9 | Active | 24.5 | 47.3 | 16.6 | 
3 | 900 | 1900 | 600 | 8000 | 4500 | 2200 | COc1ccc(CNc2ccc(OS(=O)(=O)c3ccc(C)cc3)c3c2C(=O)c2ccccc2C3=O)cc1 | 77.8 | Active | 1800 | 81.4 | 58.2 | 91.5 | 59.8 | 62.2 | > 60 | 53.3 | Active | 78.7 | 83.1 | 46.2 | inhibition (NCI/ADR-RES [9]): Dose-dependent effect; inhibition at 20 µM (NCI/ADR-RES [25]): > 60%; IC50 (PC-3 [27]): 8000 nM; IC50 [28]: > 20000 nM; IC50 (NCI/ADR-RES [30]): 1200 nM
4 | 200 | < 100 | 400 | 600 | 300 | 200 | COc1cccc2c1C(=O)c1c(O)c3c(c(O)c1C2=O)C[C@@](O)(C(=O)CO)C[C@@H]3O[C@H]1C[C@H](N)[C@H](O)[C@H](C)O1 [DOXORUBICIN] | 41 | Active | < 100 | 88.1 | 86 | 96.2 | 90 | 80.6 | 13 | 83.5 | Active | 85.8 | 92.6 | 6.9 | Activity (LNCaP [17]): Active; Activity (LNCaP [20]): Active; inhibition at 20 µM (NCI/ADR-RES [25]): 21%; IC50 (PC-3 [27]): 1000 nM; IC50 [28]: 1500 nM; IC50 (NCI/ADR-RES [30]): > 20000 nM
5 |  |  |  |  |  |  | O=C1c2ccccc2C(=O)c2c(OCCOCCO)ccc(OCCOCCO)c21 | 46.4 |  |  | 31.1 | 3.4 | 23.1 | 32.4 | 10 |  | 44.3 |  | 46.9 | 7.3 | 10.6 | 
6 |  |  |  |  |  |  | Cc1ccc(S(=O)(=O)Oc2ccc(OCCOCCOCCOCCO)c3c2C(=O)c2ccccc2C3=O)cc1 | 1.7 |  |  | 29.5 | 5.5 | 11.8 | 41.9 | 21.6 |  | 47.8 |  | 40.3 | 48.2 | 23.7 | 
7 | 2400 | 4500 | 2400 | 4400 | 4800 | 6500 | Cc1ccc(S(=O)(=O)Oc2ccc(NCc3ccc(Cl)cc3)c3c2C(=O)c2ccccc2C3=O)cc1 | 80.4 | Active | 2500 | 80.6 | 64.4 | 85.2 | 66.1 | 69.1 | > 60 | 63.5 | Active | 79.9 | 84.6 | 81.2 | inhibition (NCI/ADR-RES [9]): Dose-dependent effect; inhibition at 20 µM (NCI/ADR-RES [25]): > 60%; IC50 (PC-3 [27]): > 20000 nM; IC50 [28]: 4000 nM; IC50 (NCI/ADR-RES [30]): 2200 nM
8 |  |  |  |  |  |  | Cc1ccc(S(=O)(=O)Oc2ccc(OCCOCCO)c3c2C(=O)c2ccccc2C3=O)cc1 | 15.3 | Active |  | 35.9 | 8.5 | 14.5 | 43 | 9 |  | 31.4 | Active | 26.7 | 42.7 | 9.9 | 
9 |  |  |  |  |  |  | O=C1c2ccccc2C(=O)c2c(OCCOCCOCCO)ccc(OCCOCCOCCO)c21 | 41.5 |  |  | 36.1 | 37.4 | 17.5 | 11.1 | 17.7 |  | 6.4 |  | 38.2 | 16.3 | 16.4 | 
